Assay results taken from ChEMBL document CHEMBL5715947 (Blood Cancer J, 2011).
Activity calls are given as the source filed them. The calls are words filed in the database; no cut-off is given here.

Key:
[1] = Antiproliferative activity against human derived M4 Fab type Acute myeloid leukemic cells assessed as reduction in cell viability incubated for 48 hr by CellTiter-Glo assay; assay type: functional, cell-based; conditions: Leukemia cell
How it was run: (§1)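 Primary AML peripheral blood or bone marrow mononuclear cells thawed and expanded ex vivo; blasts counted between day 10 and 13, characterised by CD123 FACS and FLT3 genotyping. Blasts treated 48 h; proliferation IC50 read by CellTiter-Glo.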

RS4-11 [2] = assay: Induction of cell cycle arrest in human RS4-11 cells assessed increase in cell accumulation at G1 phase after 24 hrs by Propidium iodide staining based flow cytometric analysis; assay type: functional
How it was run: (§2)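 Cells then fixed in ice-cold 70% ethanol, stained with 20 ng/ml propidium iodide, and cell-cycle phases measured by flow cytometry.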

Leukemia cell [3] = assay: Induction of cell cycle arrest in human derived Acute myeloid leukemic cells assessed as increase in cell accumulation at G1 phase at 0.47 uM after 48 hrs by Propidium iodide staining based flow cytometric analysis
MOLM-13 [4] = assay: Antitumor activity against human MOLM-13 cells harboring FLT-3 ITD mutant xenografted in BALB/c nude mouse assessed as tumor growth inhibition at 50 mg/kg, po bid administered daily for 7 days relative to control; assay type: functional; conditions: MOLM-13, 168 h, time 7 day, read-out: TGI
[5] = Antiproliferative activity against relapsed human derived M2 Fab type Acute myeloid leukemic cells harboring FLT3-ITD mutant assessed as reduction in cell viability incubated for 48 hr by CellTiter-Glo assay; assay type: functional, cell-based; conditions: Leukemia cell; how it was run: as §1
MV4-11 [6] = assay: Induction of apoptosis in human MV4-11 cells harboring FLT3-ITD mutant assessed late apoptotic cells at […] after 48 hrs by AnnexinV-FITC/Propidium iodide staining based flow cytometric analysis (reference value: 1.56 %); assay type: functional; conditions: dose 0.15 µM
MV4-11 [7] = assay: Antitumor activity against human MV4-11 cells harboring FLT-3 ITD mutant xenografted in BALB/c nude mouse assessed as tumor growth inhibition at 50 mg/kg, po administered daily for 21 days relative to control; assay type: functional; conditions: MV4-11, 504 h, time 21 day, read-out: TGI
How it was run: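 Female BALB/c nude mice implanted s.c. in right flank with 1 × 10^7 MV4-11 cells in serum-free medium mixed 1:1 with Matrigel. Randomised on day 11 at mean 146–150 mm3 (n=10/group); oral hydrochloride salt once daily for 21 days in 0.5% methylcellulose/0.1% Tween-80. Doses are free-base equivalents; caliper twice weekly; ANOVA with Dunnett's test.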

MOLM-13 [8] = assay: Antitumor activity against human MOLM-13 cells harboring FLT-3 ITD mutant xenografted in BALB/c nude mouse assessed as decrease in phosphorylated […] residue at 150 mg/kg, po measured after 3 hrs by Western blot analysis; assay type: functional, organism-based
How it was run: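 Mice bearing s.c. MOLM-13 xenografts given a single oral dose of 150 mg/kg. Tumours harvested at 3 h; lysates immunoblotted for phospho-FLT3, -STAT3, -STAT5, -Akt and total actin.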

MV4-11 [9] = assay: Antitumor activity against human MV4-11 cells harboring FLT-3 ITD mutant xenografted in BALB/c nude mouse assessed as decrease in phosphorylated STAT5 at Y694 residue at 150 mg/kg, po measured after 2 to 4 hrs by Western blot analysis; assay type: functional, organism-based; conditions: time 2-4 hrs
How it was run: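 Mice bearing s.c. MV4-11 xenografts given a single oral dose of 150 mg/kg in methylcellulose/Tween vehicle. Tumours harvested at 2 and 4 h; lysates immunoblotted for phospho-STAT5 with actin as loading control.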

[10] = Antiproliferative activity against human derived M5b Fab type Acute myeloid leukemic cells assessed as reduction in cell viability incubated for 48 hr by CellTiter-Glo assay; assay type: functional, cell-based; conditions: Leukemia cell; how it was run: as §1
[11] = (§3) Induction of apoptosis in human derived Acute myeloid leukemic cells assessed increase in cleaved caspase-3/7 after 16 hrs by Caspase-Glo 3/7 assay; assay type: functional, cell-based; conditions: Leukemia cell
How it was run: (§4)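 Expanded primary AML blasts at 300 000 cells/ml treated 16 h; caspase-3/7 activity read by Caspase-Glo 3/7 luminescence and EC50 for apoptosis induction determined.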

Leukemia cell [12] = assay: as §3; assay type: functional, cell-based; how it was run: as §4
MOLM-13 [13] = assay: Induction of cell cycle arrest in human MOLM-13 cells harboring FLT3-ITD mutant assessed increase in cell accumulation at G1 phase after 24 hrs by Propidium iodide staining based flow cytometric analysis; assay type: functional; how it was run: as §2
MV4-11 [14] = assay: Induction of apoptosis in human MV4-11 cells harboring FLT3-ITD mutant assessed viable cells at 0.03 uM after 48 hrs by AnnexinV-FITC/Propidium iodide staining based flow cytometric analysis (reference value: 86.15 %); assay type: functional
MV4-11 [15] = assay: Induction of apoptosis in human MV4-11 cells harboring FLT3-ITD mutant assessed necrotic cells at 0.03 uM after 48 hrs by AnnexinV-FITC/Propidium iodide staining based flow cytometric analysis (reference value: 0.45 %); assay type: functional
MOLM-13 [16] = assay: Antitumor activity against human MOLM-13 cells harboring FLT-3 ITD mutant xenografted in BALB/c nude mouse assessed as decrease in metastatic incidence at 150 mg/kg, po bid administered daily for 7 days; assay type: functional; conditions: time 7 day
MV4-11 [17] = assay: Induction of apoptosis in human MV4-11 cells harboring FLT3-ITD mutant assessed necrotic cells at […] after 48 hrs by AnnexinV-FITC/Propidium iodide staining based flow cytometric analysis (reference value: 0.45 %); assay type: functional; conditions: dose 0.15 µM
MV4-11 [18] = assay: Induction of apoptosis in human MV4-11 cells harboring FLT3-ITD mutant assessed as increase in early apoptotic cells after 72 hrs by AnnexinV-FITC/Propidium iodide staining based flow cytometric analysis; assay type: functional, cell-based; conditions: dose 0.03-0.15 µM
MV4-11 [19] = assay: Induction of apoptosis in human MV4-11 cells harboring FLT3-ITD mutant assessed viable cells at […] after 72 hrs by AnnexinV-FITC/Propidium iodide staining based flow cytometric analysis (reference value: 90.5 %); assay type: functional; conditions: dose 0.15 µM
MV4-11 [20] = assay: Induction of apoptosis in human MV4-11 cells harboring FLT3-ITD mutant assessed necrotic cells at 0.03 uM after 72 hrs by AnnexinV-FITC/Propidium iodide staining based flow cytometric analysis (reference value: 0.53 %); assay type: functional
RS4-11 [21] = assay: Induction of cell cycle arrest in human RS4-11 cells assessed decrease in cell accumulation at S phase after 24 hrs by Propidium iodide staining based flow cytometric analysis; assay type: functional; how it was run: as §2
MV4-11 [22] = assay: Induction of apoptosis in human MV4-11 cells harboring FLT3-ITD mutant assessed late apoptotic cells at 0.03 uM after 48 hrs by AnnexinV-FITC/Propidium iodide staining based flow cytometric analysis (reference value: 1.56 %); assay type: functional
MV4-11 [23] = assay: Induction of apoptosis in human MV4-11 cells harboring FLT3-ITD mutant assessed viable cells at 0.03 uM after 72 hrs by AnnexinV-FITC/Propidium iodide staining based flow cytometric analysis (reference value: 90.5 %); assay type: functional
[24] = Antiproliferative activity against human derived Acute myeloid leukemic cells assessed as reduction in cell viability incubated for 48 hr by CellTiter-Glo assay; assay type: functional, cell-based; conditions: Leukemia cell
MV4-11 [25] = assay: Induction of apoptosis in human MV4-11 cells harboring FLT3-ITD mutant assessed early apoptotic cells at […] after 48 hrs by AnnexinV-FITC/Propidium iodide staining based flow cytometric analysis (reference value: 11.84 %); assay type: functional; conditions: dose 0.15 µM
MV4-11 [26] = assay: Induction of apoptosis in human MV4-11 cells harboring FLT3-ITD mutant assessed early apoptotic cells at […] after 72 hrs by AnnexinV-FITC/Propidium iodide staining based flow cytometric analysis (reference value: 7.34 %); assay type: functional; conditions: dose 0.15 µM

## C1=N/C2=N/c3ccc(OCCN4CCCC4)c(c3)COC/C=C/COCc3cccc(c3)C(=C1)N2 [PACRITINIB]
[1]
  IC50: 840 nM
RS4-11 [2]
  Activity: Dose-Dependent Effect
Leukemia cell [3]
  Activity: Active
MOLM-13 [4]
  inhibition in vivo at 50 mg/kg: 15%
[5]
  IC50: 340 nM
MV4-11 [6]
  Activity: 20.83%
MV4-11 [7]
  inhibition in vivo at 50 mg/kg: 92%
MOLM-13 [8]
  Activity: Active
MV4-11 [9]
  Activity: Active
[10]
  IC50: 240 nM
[11]
  EC50: 268 nM
Leukemia cell [12]
  Activity: Dose-Dependent Effect
MOLM-13 [13]
  Activity: Dose-Dependent Effect
MV4-11 [14]
  Activity: 68.98%
MV4-11 [15]
  Activity: 0.94%
MOLM-13 [16]
  Activity: 0.33
MV4-11 [17]
  Activity: 4.18%
MV4-11 [18]
  Activity: Dose-Dependent Effect
MV4-11 [19]
  Activity: 20.38%
MV4-11 [20]
  Activity: 1.06%
RS4-11 [21]
  Activity: Dose-Dependent Effect
MV4-11 [22]
  Activity: 5.58%
MV4-11 [23]
  Activity: 72.52%
[24]
  IC50: 460 nM
MV4-11 [25]
  Activity: 39.9%
MV4-11 [26]
  Activity: 58.69%
